Experimental findings from ChEMBL document CHEMBL3297722, “Design, synthesis and docking studies of some novel (R)-2-(4'-chlorophenyl)-3-(4'-nitrophenyl)-1,2,3,5-tetrahydrobenzo[4,5] imidazo [1,2-c]pyrimidin-4-ol derivatives as antitubercular agents” (Eur J Med Chem, 2014) are described below.

In series [1] the test system is Mycobacterium tuberculosis. The series is described as follows: Antitubercular activity against Mycobacterium tuberculosis H37Rv ATCC 27294 in GAST/Fe medium after 1 week by broth microdilution method. The format is functional. As to conditions: H37Rv ATCC 27294, 168 h. In short, it runs like this:
(§1)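 Two-fold serial dilutions from DMSO stocks added to medium; equal volume of H37Rv diluted to 10,000 cells/mL in the same medium. DMSO-only wells; isoniazid positive control. 37 °C; growth read by inverted enlarging mirror. Quadruplicate. MIC = lowest concentration completely inhibiting growth.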
(Broth dilution looks for growth in wells or tubes with falling amounts of substance.)

Series [2] has as its system Mycobacterium tuberculosis. Kind of series: Antitubercular activity against Mycobacterium tuberculosis H37Rv ATCC 27294 in GAST/Fe medium after 2 weeks by broth microdilution method. Particulars: H37Rv ATCC 27294, 336 h. In kind it is functional. In short, it runs like this:
as §1

The test system of series [3] is Mycobacterium tuberculosis. The series is described as follows: Antitubercular activity against Mycobacterium tuberculosis H37Rv ATCC 27294 in 7H9/ADC/Tween medium after 1 week by broth microdilution method. In kind it is functional. As to conditions: H37Rv ATCC 27294, 168 h. The method, boiled down:
as §1

Series [4] has as its system Mycobacterium tuberculosis. The series is described as follows: Antitubercular activity against Mycobacterium tuberculosis H37Rv ATCC 27294 in 7H9/ADC/Tween medium after 2 weeks by broth microdilution method. In kind it is functional. As to conditions: H37Rv ATCC 27294, 336 h. The method, boiled down: as §1
Series [5] in a line: Cytotoxicity against African green monkey Vero cells assessed as survival at 50 ug/ml after 48 hrs by Cell-Titre Blue assay. In kind it is cell-based. Particulars: chlorocebus sabaeus, read-out: Survival. The method, boiled down: (§2)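 Vero cells in DMEM with 10% FBS, seeded at 20,000 cells/well and left to adhere overnight at 37 °C, 5% CO2. Medium then replaced with fresh medium containing compound, 48 h. Cell-Titer Blue added for a further 2 h; OD read at 560 nm. % survival = OD test/OD of DMSO-medium control ×100.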

Series [6] in a line: Cytotoxicity against African green monkey Vero cells assessed as survival at 25 ug/ml after 48 hrs by Cell-Titre Blue assay. The format is cell-based. Particulars: chlorocebus sabaeus, read-out: Survival. In short, it runs like this: as §2

In brackets after ≈: the same amount, converted by molar mass.

What is called MIC is the smallest concentration in the dilution series that meets the test's criterion for growth inhibition.

As for `COc1ccc([C@@H]2C(O)=C3Nc4ccccc4N3CN2c2ccc(OC)cc2)cc1`, the MIC is 50 µg/mL (≈ 125 µM) in series [1], 75 µg/mL (≈ 187 µM) in series [2], 100 µg/mL (≈ 249 µM) in series [3] and at least 100 µg/mL in series [4].
For `O=[N+]([O-])c1ccc(N2CN3C(=C(O)[C@H]2c2ccccc2[N+](=O)[O-])Nc2ccccc23)cc1`, the MIC in series [1] was determined as 37 µg/mL (≈ 85.8 µM); in series [2] it was 37 µg/mL (≈ 85.8 µM); in series [3] it was 37 µg/mL (≈ 85.8 µM); in series [4] it was 50 µg/mL (≈ 116 µM). Also, the viability at 48 h, 50 ug/ml in series [5] was found to be 61%. Besides, in series [6], the viability at 48 h, 25 ug/ml came out at 53%.
Take `Cc1cccc(C)c1N1CN2C(=C(O)[C@H]1c1ccc(O)cc1)Nc1ccccc12`: the MIC was 6.25 µg/mL (≈ 16.2 µM) in series [1], 9.4 µg/mL (≈ 24.4 µM) in series [2], 12.5 µg/mL (≈ 32.4 µM) in series [3] and 19 µg/mL (≈ 49.3 µM) in series [4]. Further, the viability at 48 h, 50 ug/ml in series [5] was found to be 63%. Besides, the viability at 48 h, 25 ug/ml in series [6] came to 66%.
On to `COc1ccc(N2CN3C(=C(O)[C@H]2c2cccc(-c4ccccn4)c2)Nc2ccccc23)cc1`, for which the MIC in series [1] was 12.5 µg/mL (≈ 27.9 µM); in series [2], 19 µg/mL (≈ 42.4 µM); in series [3], at least 100 µg/mL; in series [4] it was above 100 µg/mL. The viability at 48 h, 50 ug/ml in series [5] is 56%. Further, the viability at 48 h, 25 ug/ml in series [6] worked out at 66%.
For `O=[N+]([O-])c1ccc([C@@H]2C(O)=C3Nc4ccccc4N3CN2c2ccc(Cl)cc2)cc1`, the MIC in series [1] was 100 µg/mL (≈ 238 µM); in series [2], above 100 µg/mL; in series [3], above 100 µg/mL; in series [4], above 100 µg/mL.
Consider `NNC(=O)c1ccncc1` [ISONIAZID], for which the MIC in series [1], in series [2], in series [3] and in series [4] was 0.02 µg/mL (≈ 0.146 µM) each time. Further, the viability at 48 h, 50 ug/ml in series [5] came to 100%. For the same compound, the viability at 48 h, 25 ug/ml in series [6] stood at 100%.
For the compound `OC1=C2Nc3ccccc3N2CN(c2cc(Cl)cc(Cl)c2)[C@@H]1c1ccccc1Cl`, the minimal inhibitory concentration (MIC) is above 100 µg/mL in series [1], above 100 µg/mL in series [2], at least 100 µg/mL in series [3] and above 100 µg/mL in series [4].
As to `OC1=C2Nc3ccccc3N2CN(c2cc(Cl)cc(Cl)c2)[C@@H]1c1ccc(Cl)cc1`, the MIC is 37 µg/mL (≈ 83.2 µM) in series [1], 50 µg/mL (≈ 112 µM) in series [2], 100 µg/mL (≈ 225 µM) in series [3] and at least 100 µg/mL in series [4]. Also, in series [5], the viability at 48 h, 50 ug/ml was 69%. For the same compound, the viability at 48 h, 25 ug/ml in series [6] turned out to be 63%.
For the compound `O=[N+]([O-])c1ccc(N2CN3C(=C(O)[C@H]2c2cccc([N+](=O)[O-])c2)Nc2ccccc23)cc1`, the minimal inhibitory concentration (MIC) was 3.13 µg/mL (≈ 7.26 µM) in series [1], 4.7 µg/mL (≈ 10.9 µM) in series [2], 25 µg/mL (≈ 57.9 µM) in series [3] and 37 µg/mL (≈ 85.8 µM) in series [4]. Further, in series [5], the viability at 48 h, 50 ug/ml was found to be 69%. Also, the viability at 48 h, 25 ug/ml in series [6] is 66%.
Take `COc1ccc([C@@H]2C(O)=C3Nc4ccccc4N3CN2c2cc(Cl)cc(Cl)c2)cc1OC`: the MIC was 100 µg/mL (≈ 213 µM) in series [1], above 100 µg/mL in series [2], above 100 µg/mL in series [3] and above 100 µg/mL in series [4].
`Cc1ccc([C@@H]2C(O)=C3Nc4ccccc4N3CN2c2c(C)cccc2C)c(N)c1C`: the minimum inhibitory concentration (MIC) in series [1] was 37 µg/mL (≈ 89.7 µM); in series [2], 75 µg/mL (≈ 182 µM); in series [3], 100 µg/mL (≈ 242 µM); in series [4], above 100 µg/mL. Further, in series [5], the viability at 48 h, 50 ug/ml was 73%. In addition, in series [6], the viability at 48 h, 25 ug/ml is 64%.
With `COc1ccccc1[C@@H]1C(O)=C2Nc3ccccc3N2CN1c1c(C)cccc1C`, the MIC was 100 µg/mL (≈ 250 µM) in series [1], 100 µg/mL (≈ 250 µM) in series [2], 50 µg/mL (≈ 125 µM) in series [3] and above 100 µg/mL in series [4].
For the compound `COc1ccc(N2CN3C(=C(O)[C@H]2c2cccc(Br)c2)Nc2ccccc23)cc1`, the MIC in series [1], in series [2], in series [3] and in series [4] was above 100 µg/mL in each case.
In the case of `OC1=C2Nc3ccccc3N2CN(c2c(Cl)cccc2Cl)[C@@H]1c1cccc(O)c1`, the MIC in series [1] is 6.25 µg/mL (≈ 14.7 µM); in series [2] it was 9.4 µg/mL (≈ 22.1 µM); in series [3] it was 37 µg/mL (≈ 86.8 µM); in series [4] it was 50 µg/mL (≈ 117 µM). Besides, the viability at 48 h, 50 ug/ml in series [5] came out at 61%. In addition, the viability at 48 h, 25 ug/ml in series [6] came to 63%.
As to `COc1ccccc1[C@@H]1C(O)=C2Nc3ccccc3N2CN1c1cc(Cl)cc(Cl)c1`, the MIC in series [1] was 50 µg/mL (≈ 114 µM); in series [2], 100 µg/mL (≈ 227 µM); in series [3], 100 µg/mL (≈ 227 µM); in series [4], 100 µg/mL (≈ 227 µM).
For `COc1ccccc1N1CN2C(=C(O)[C@H]1c1ccccc1O)Nc1ccccc12`, the MIC in series [1] was 19 µg/mL (≈ 49 µM); in series [2], 25 µg/mL (≈ 64.5 µM); in series [3], 50 µg/mL (≈ 129 µM); in series [4] it was 75 µg/mL (≈ 194 µM). Besides, in series [5], the viability at 48 h, 50 ug/ml amounted to 69%. For the same compound, the viability at 48 h, 25 ug/ml in series [6] is 63%.
As for `OC1=C2Nc3ccccc3N2CN(c2ccc(Br)cc2)[C@@H]1c1ccc(O)cc1`, the MIC in series [1] is 75 µg/mL (≈ 172 µM); in series [2] it was 75 µg/mL (≈ 172 µM); in series [3], at least 100 µg/mL; in series [4], above 100 µg/mL.
As to `COc1ccc(O)c([C@@H]2C(O)=C3Nc4ccccc4N3CN2c2ccc(C(=O)O)cc2)c1`, the MIC in series [1], in series [2], in series [3] and in series [4] was above 100 µg/mL in each case.
